Consider 11 compounds from PMC10373183 (ACS Omega, 2023).

Data set [1] in a line: LDH release cytotoxicity assay. The data set is classed as cell-based. Particulars: human, U937 cells. Put shortly:
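U937 cells plated and exposed to test compound at several concentrations for 4 h at 37 °C, with Triton X-100 as positive cytotoxicity control. Plates spun 1000 RPM for 5 min. Supernatants mixed with LDH detection reagent for 10 min in the dark at room temperature, then read at OD 490 nm. LC50 fitted from percent activity.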
(LDH leaks from cells whose membrane has failed.)

The test system of a further data set is U937 cells. Description: CellTiter-Glo Luminescent cell viability assay. The data set is classed as cell-based, human. To be noted: for inhibition at 25 µM / inhibition at 50 µM / inhibition at 100 µM / inhibition at 200 µM / GI50: Homo sapiens; for inhibition at 25 µM / inhibition at 50 µM / inhibition at 100 µM / inhibition at 200 µM: U-937, 72 h, read-out: percent inhibition at various concentrations of compounds (CellTiter-Glo, antiproliferative); for GI50: U-937, read-out: antiproliferative (U937) GI50; for antiproliferative activity (in words) / percent inhibition at various concentrations of compounds (CellTiter-Glo, antiproliferative): U937 cells; for antiproliferative activity (in words): CellTiter-Glo, four concentrations; for percent inhibition at various concentrations of compounds (CellTiter-Glo, antiproliferative): 72 h, Mitomycin C = 100%, DMSO = 0%. The essentials:
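U937 cells incubated 72 h with test compound at four concentrations; CellTiter-Glo reagent added at equal volume, shaken 2 min to lyse, then held 10 min at room temperature before luminescence read. Viability = RLU test × 100/RLU control, converted to percent inhibition. GI50 fitted from percent inhibition. Mitomycin C positive control; DMSO diluent as negative control.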

“Also recorded” adds a separate entry of the source. A value given as a limit tells only on which side of the number the result lay.

One may read the GI50 as the concentration giving 50% growth inhibition.

`Cc1n[nH]c(C)c1S(=O)(=O)NCCc1cccc(Cl)c1` [MR-S1-7, N-(3-Chlorophenethyl)-3,5-dimethyl-1H-pyrazole-4-sulfonamide]: in data set [1], the inhibition at 4 h, 12.5 µM is -2%; the inhibition at 4 h, 25 µM is -2.4%; the inhibition at 4 h, 50 µM worked out at 0.9%; the inhibition at 4 h, 100 µM is -3.1%. In addition, in the data set on U937 cells, the inhibition at 25 µM was 14.5%, the inhibition at 50 µM was found to be 13.4%, the inhibition at 100 µM came out at 24.2% and the inhibition at 200 µM amounted to 51.6%. In addition, the GI50 in the data set on U937 cells is more than 200 µM.

As to `CCOCCn1c(C2CCN(S(=O)(=O)c3c(C)n[nH]c3C)CC2)nc2ccccc21` [MR-S1-19, 2-(1-((3,5-Dimethyl-1H-pyrazol-4-yl)sulfonyl)piperidin-4-yl)-1-(2-ethoxyethyl)-1H-benzo[d]imidazole], in data set [1], the inhibition at 4 h, 12.5 µM is -4.9%; the inhibition at 4 h, 25 µM was -1.3%; the inhibition at 4 h, 50 µM is -1.8%; the inhibition at 4 h, 100 µM was -4%. Besides, in the data set on U937 cells, the inhibition at 25 µM is -5%, the inhibition at 50 µM turned out to be 2.2%, the inhibition at 100 µM was -1.3% and the inhibition at 200 µM worked out at 18%. For the same compound, in the data set on U937 cells, the concentration for 50% growth inhibition (GI50) is more than 200 µM and the “antiproliferative activity (in words)” value is “impotent; also recorded: less anti-proliferative activity”.

For `Cc1n[nH]c(C)c1S(=O)(=O)NCCc1ccc(Cl)cc1` [MR-S1-5, N-(4-Chlorophenethyl)-3,5-dimethyl-1H-pyrazole-4-sulfonamide], in data set [1], the inhibition at 4 h, 12.5 µM was -1.8%; the inhibition at 4 h, 25 µM is -2.2%; the inhibition at 4 h, 50 µM was -0.2%; the inhibition at 4 h, 100 µM is -2.7%. Further, in the data set with U937 cells, the inhibition at 25 µM came out at 48.3%, the inhibition at 50 µM worked out at 44.2%, the inhibition at 100 µM amounted to 61.5% and the inhibition at 200 µM amounted to 78.7%. Besides, in the data set with U937 cells, the GI50 turned out to be 16 µM and the “antiproliferative activity (in words)” value is listed as “moderate anti-proliferative activity”.

As to “N-(3,4-Bis(methoxy-d3)phenethyl-d6)-3,5-dimethyl-1H-pyrazole-4-sulfonamide [MR-S1-10]”, the “percent inhibition at various concentrations of compounds (CellTiter-Glo, antiproliferative)” value in the data set with U937 cells (25 μM compound) is reported as “–8.1%”; in the data set with U937 cells (50 μM compound), “–37.5%”; with U937 cells (100 μM compound), “–39.0%”; in the data set on U937 cells (200 μM compound), “–14.5%”. The “antiproliferative activity (in words)” value with U937 cells was “less anti-proliferative activity”.

Consider `Cc1nn(C)c(C)c1S(=O)(=O)NCCc1cccc(Cl)c1` [MR-S1-8, N-(3-Chlorophenethyl)-1,3,5-trimethyl-1H-pyrazole-4-sulfonamide], for which, in data set [1], the inhibition at 4 h, 12.5 µM was 2.9%; the inhibition at 4 h, 25 µM is -1.3%; the inhibition at 4 h, 50 µM amounted to 1.8%; the inhibition at 4 h, 100 µM came out at 0.4%. In addition, in the data set on U937 cells, the inhibition at 25 µM was 25.1%, the inhibition at 50 µM is 28.4%, the inhibition at 100 µM is 34.6% and the inhibition at 200 µM stood at 47.4%. Further, the GI50 in the data set on U937 cells is more than 200 µM.

Take `Cc1n[nH]c(C)c1S(=O)(=O)N[C@H](C)c1cccc2ccccc12` [MR-S1-14, (R)-3,5-Dimethyl-N-(1-(naphthalen-1-yl)ethyl)-1H-pyrazole-4-sulfonamide]: in data set [1], the inhibition at 4 h, 12.5 µM was -2.4%; the inhibition at 4 h, 25 µM is -4%; the inhibition at 4 h, 50 µM is -0.9%; the inhibition at 4 h, 100 µM was -3.1%. In the data set with U937 cells, the inhibition at 25 µM came to 27.6%, the inhibition at 50 µM turned out to be 32.9%, the inhibition at 100 µM was determined as 68.7% and the inhibition at 200 µM turned out to be 98.9%. Also, in the data set on U937 cells, the GI50 was 9.4 µM and the “antiproliferative activity (in words)” value is given as “good antiproliferative activity; also recorded: most potent”.

In the case of `CCCOc1ccc(CCNS(=O)(=O)c2c(C)n[nH]c2C)cc1OCCC` [MR-S1-12, N-(3,4-Dipropoxyphenethyl)-3,5-dimethyl-1H-pyrazole-4-sulfonamide], in data set [1], the inhibition at 4 h, 12.5 µM was -2.2%; the inhibition at 4 h, 25 µM was 0.7%; the inhibition at 4 h, 50 µM was -2.7%; the inhibition at 4 h, 100 µM is -0.9%. In the data set with U937 cells, the inhibition at 25 µM worked out at 35.9%, the inhibition at 50 µM is 94.9%, the inhibition at 100 µM was found to be 100% and the inhibition at 200 µM was 99.3%. Also, in the data set on U937 cells, the 50% growth inhibitory concentration (GI50) is 3.3 µM and the “antiproliferative activity (in words)” value is “good antiproliferative activity; also recorded: potent”.

Turning to `COc1ccc(CCNS(=O)(=O)c2c(C)n[nH]c2C)cc1OC` [MR-S1-9, N-(3,4-Dimethoxyphenethyl)-3,5-dimethyl-1H-pyrazole-4-sulfonamide], in data set [1], the inhibition at 4 h, 12.5 µM is -2.7%; the inhibition at 4 h, 25 µM is 2.7%; the inhibition at 4 h, 50 µM worked out at 2.4%; the inhibition at 4 h, 100 µM is -2.4%. In the data set with U937 cells, the inhibition at 25 µM was -0.5%, the inhibition at 50 µM is -26.2%, the inhibition at 100 µM was -21.2% and the inhibition at 200 µM was determined as 2%. In the data set with U937 cells, the 50% growth inhibitory concentration (GI50) is more than 200 µM and the “antiproliferative activity (in words)” value was “impotent; also recorded: less anti-proliferative activity”.

For `Cc1nn(C)c(C)c1S(=O)(=O)NCCc1ccccc1` [MR-S1-4, 1,3,5-Trimethyl-N-phenethyl-1H-pyrazole-4-sulfonamide], in data set [1], the inhibition at 4 h, 12.5 µM was -2.9%; the inhibition at 4 h, 25 µM was -2.2%; the inhibition at 4 h, 50 µM was -0.9%; the inhibition at 4 h, 100 µM was -1.8%. In the data set on U937 cells, the inhibition at 25 µM is 33%, the inhibition at 50 µM amounted to 19.2%, the inhibition at 100 µM was 37.8% and the inhibition at 200 µM came out at 23.2%. In the data set with U937 cells, the GI50 is more than 200 µM and the “antiproliferative activity (in words)” value is reported as “impotent; also recorded: less anti-proliferative activity”.

On to `Cc1n[nH]c(C)c1S(=O)(=O)NCCc1ccccc1` [MR-S1-3, 3,5-Dimethyl-N-phenethyl-1H-pyrazole-4-sulfonamide], for which, in data set [1], the inhibition at 4 h, 12.5 µM was -0.9%; the inhibition at 4 h, 25 µM was -2.4%; the inhibition at 4 h, 50 µM is -1.3%; the inhibition at 4 h, 100 µM was -1.3%. Besides, in the data set on U937 cells, the inhibition at 25 µM amounted to 12.7%, the inhibition at 50 µM worked out at 24.5%, the inhibition at 100 µM stood at 31.8% and the inhibition at 200 µM amounted to 74.8%. Besides, in the data set on U937 cells, the 50% growth inhibitory concentration (GI50) was 16 µM and the “antiproliferative activity (in words)” value is “moderate anti-proliferative activity”.

As for `Cc1n[nH]c(C)c1S(=O)(=O)NCCC1=CCCCC1` [MR-S1-1, N-(2-(Cyclohex-1-en-1-yl)ethyl)-3,5-dimethyl-1H-pyrazole-4-sulfonamide], in data set [1], the inhibition at 4 h, 12.5 µM was -0.9%; the inhibition at 4 h, 25 µM was -2.2%; the inhibition at 4 h, 50 µM was -0.4%; the inhibition at 4 h, 100 µM was -1.8%. Further, in the data set on U937 cells, the inhibition at 25 µM is 18.6%, the inhibition at 50 µM turned out to be 34.5%, the inhibition at 100 µM stood at 54.2% and the inhibition at 200 µM turned out to be 64.2%. Further, in the data set on U937 cells, the 50% growth inhibitory concentration (GI50) is 1.7 µM and the “antiproliferative activity (in words)” value is “moderate anti-proliferative activity”.
